PubChem BioAssay AID552 (SRMLSC, 2006)
Hit rate of the full screen: of about 20,000 compounds, about 10 (0.05%) were called active. Cut-off read from the data, not from the text of the source: active = inhibition above about 40%; inactive = the rest. The sample as a whole holds a higher share of actives than the screen did. Where a SMILES comes first, the peptide text is derived from it. [ ]: non-standard residue; d: D form. ξ: configuration not given here. ξV = CC(C)C(N)C(=O)O

experiment: growth inhibitors of wild type E. coli, primary screen, strain BW25113 wild type, absorbance readout (AID 552); settings: OD600, at 10 µM, hits give high values;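 note: bacteria exposed to compound for 20 hours at 37 °C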
Procedure, shortened: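 assay system = bacterial strain in a whole-cell growth screen | quantity = inoculum from a 1:1000 dilution of a 1.5 h subculture | buffer or medium = LB broth with 50 µg/mL kanamycin | compound dosing = one dose, 10 µM final | schedule = compound exposure of 20 h at 37 °C | technique = absorbance at 615 nm as a measure of bacterial growth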

inhibition, inactive:
O=C1CC(c2ccccc2)CC(O)=C1C=NCCN1CCOCC1 (stereo not given) 0.58%, O=C(NCc1ccco1)c1cc(-c2cccnc2)nc2ccc(Cl)cc12 -19.8%, Cc1nnc2sc(-c3ccco3)nn12 -19.1%, Cc1noc(C)c1C(=O)NC(C)c1ccc2c(c1)OCO2 (stereo not given) -22.5%, CCOc1ccc(-c2nnn(CC(=O)N3CCN(c4ccc(F)cc4)CC3)n2)cc1OCC -5.75%, CCOC(=O)Cc1csc(NC(=O)CN(C)S(=O)(=O)c2ccc3c(c2)CCC(=O)N3)n1 3.09%, Cc1ccc(C)c(S(=O)(=O)N2CC(=O)Nc3ccccc32)c1 -14.8%, O=C(c1cccnc1NCc1ccccc1)N1CCOCC1 4.48%, CCOC(=O)c1c(N)c(C#N)nn1-c1ccccc1C(=O)OC -8.34%, CCOC(=O)c1ccc(NC(=O)CSc2nnc(COc3ccccc3OC)n2C)cc1 -14.8%, CC(=O)NC(C(=O)NCC(N)=O)C(C)C (stereo not given) (Ac-[ξV]-Gly-NH2) 7.41%, CCN(Cc1nc2ccccc2c(=O)[nH]1)Cc1cc(=O)oc2cc(C)c(C)cc12 -2.52%, O=C(Nc1ccccc1)N(Cc1cccnc1)Cc1ccco1 -3.67%, Cc1cc(NC(=O)Cn2nc(C(F)(F)F)c3c2CCCC3)no1 -16.9%, CC(C)C[C@H](NC(=O)[C@@H]1O[C@H]1C(=O)O)C(=O)NCCCCN=C(N)N -3.4%, CS(=O)(=O)N(CC(=O)N1CCOCC1)c1ccc2c3c(cccc13)CC2 -16.3%, COc1ccc(S(=O)(=O)N2CCCC2)c(C)c1C -7.21%, COC(=O)Nc1c(C)n(C)n(-c2ccccc2)c1=O -2.62%, COc1ccc(OC)c(C(=O)c2ccc(C(=O)O)cc2)c1 -4.3%, Cc1noc(C)c1CSc1nc2cc(S(=O)(=O)N3CCOCC3)ccc2o1 -3.26%, O=C(C1CCCO1)N(Cc1ccccc1)c1ccccc1 (stereo not given) -16.8%, CN(C)CCNC(CC(=O)Nc1ccc(Cl)c(Cl)c1)C(=O)O (stereo not given) -14.6%, CCOC(=O)c1cc(NC(=O)SCC(=O)O)c(C)nc1C -3.26%, CCSc1nc2c(c(=O)[nH]1)C(c1cccnc1)C(C(=O)OC(C)C)=C(C)N2 (stereo not given) -1.79%, Cc1nonc1NC(=O)c1ccccc1Br -2.2%, CC(=O)NCCc1ccc(S(=O)(=O)N(C)C2CCS(=O)(=O)C2)cc1 (stereo not given) -15.7%, N#CC1=C(N)C(C#N)(C#N)[C@H](c2ccsc2)[C@H]2COCC=C12 -0.035%, Cc1cc(C)c2c(n1)nn1c(N3CCN(c4cccc(Cl)c4)CC3)cc(C)nc21 -4.02%, NC(=O)CSc1oc(-c2cccs2)nc1S(=O)(=O)c1ccccc1 -19.6%, Cc1ccc(S(=O)(=O)NCc2nc3ccccc3c(=O)n2N)cc1 -21.5%, CCOC(=O)n1c(SCC(=O)N(CC)CC)nc2ccccc21 -3.3%, O=C(OCc1ccccc1F)c1ccc2c(c1)OCCO2 6.06%, Cc1cc2c(cc1C)NC(c1ccccn1)C1=C(CC(C)(C)CC1=O)N2 (stereo not given) -18.9%, CSc1cccc(NC(=O)CSc2ccccc2)c1 -12.8%, CNC(=O)NCCN1CCCC1=O 7.98%, O=C(COc1ccc(F)cc1)N(CC1=CCS(=O)(=O)C1)c1ccccc1 -20.6%, CCc1ccc(CCC(=O)Nc2ccc(S(N)(=O)=O)cc2)o1 -21.2%, O=C(CS(=O)(=O)Cc1ccccc1)Nc1cccnc1 6.45%, COC(=O)COc1ccc2oc(=O)cc(C)c2c1 -18.5%, COC(=O)Cc1c(C)c2ccc(OCC(=O)NCc3ccc4c(c3)OCO4)cc2oc1=O -21.1%, COC(=O)c1cc(C(=O)OC)cc(N2C(=O)CC(N3CCN(c4ccccc4)CC3)C2=O)c1 (stereo not given) -20%, CN1C(C)(C)CC(NC(=O)CCC(=O)NC2CC(C)(C)N(C)C(C)(C)C2)CC1(C)C -21%, CC(=O)N1C(=O)C2(Nc3ccccc3N2)c2ccccc21 7.24%, COC(=O)CN(c1nc(C)c(Cl)c(OC)n1)S(=O)(=O)c1ccc(C)cc1 -1.76%, O=C(CSc1nc(-c2ccco2)cc(C(F)(F)F)n1)N1CCc2ccccc2C1 -19.6%, CC1CCc2c(sc3c2C2=NS(=O)(=O)CCN2C=N3)C1 (stereo not given) 6%, COC(=O)c1ccc(Oc2nc(NC(C)C)nc(SC)n2)cc1 -19.1%, O=C(CCOc1ccccc1)NCc1ccccc1 14.8%, CN(C)S(=O)(=O)c1ccc(Oc2ccc(S(=O)(=O)N(C)C)cc2)cc1 7.29%, O=C1C2(c3ccccc3)CN(CCCO)CC1(c1ccccc1)CN(CCCO)C2 -16.6%, CC(c1nnc(SCC(=O)Nc2sccc2C#N)n1-c1ccc(Cl)cc1)N(C)C (stereo not given) -3.98%, COc1ccc(CSc2nc(N3CCOCC3)c3c(c2C#N)CC(C)(C)OC3)cc1 -19.4%, COC(=O)Nc1ccc(S(=O)(=O)N(C)CC(F)(F)C(F)F)cc1 -3.1%, COc1ccc(S(=O)(=O)N2CCOCC2)cc1C(=O)Nc1nc2ccccc2s1 4.62%, O=C(NCCc1ccccn1)c1ccc(COc2ccccc2)o1 15%, COc1ccc(-c2nc(SCC(=O)N3CCOCC3)n[nH]2)cc1 -14%, CCn1c(CNC(=O)c2ccc(OC)c(OC)c2)nnc1SCC(=O)Nc1ccccc1 -11.8%, CCOC(=O)CC1C(=O)NCCN1C(=O)COc1ccc(Br)cc1C (stereo not given) -24.8%, C/C(=C(\C#N)C(=O)NCCCN1CCOCC1)N(C)C 2.5%, Cc1occc1C(=O)Nc1nnc(C2CCCCC2)s1 0.21%
